Counter-ions that a name gives are not always drawn.
How the values were obtained:
In vitro cytotoxicity = type: cell-based; conditions: African green monkey, Vero cells (African green monkey kidney fibroblast)
Procedure, shortened: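 Vero (African green monkey kidney) cell growth assay. […] Test compounds went up to 25 μg/mL and the doxorubicin control up to 5 μg/mL. Values are means of three independent experiments.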

[1] = system: C. albicans, Candida glabrata, Candida krusei, Aspergillus fumigatus, and C. neoformans; experiment: In vitro antifungal testing, range over all tested pathogens; type: cell-based; conditions: range over the five fungal pathogens
Procedure, shortened: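 Broth microdilution. MIC is the lowest concentration with no detectable growth. For MFC, 5 μL from each clear well was moved to agar and incubated at 35°C: 48 h for Candida spp. and A. fumigatus, 72 h for C. neoformans. […] Values are means of three independent experiments (two for one analogue).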

C. albicans ATCC 90028 = experiment: In vitro antifungal testing; type: cell-based, Candida albicans; conditions: from MIC/MFC
C. albicans SC5314 = experiment: In vivo efficacy in mouse model of systemic candidiasis; conditions: 5 and 25 mg/kg
[2] = patients with leishmania; cited from earlier work
fungi = conditions: antifungal activity; cited from earlier work

CCCCCCCCCCCCCCCCOP(=O)([O-])OCC[N+](C)(C)Cc1ccccc1 [Compound 3a, N-benzyl-N,N-dimethyl-2-{[(hexadecyloxy)hydroxyphosphinyl]oxy}ethanaminium inner salt]
IC50 (In vitro cytotoxicity): > 25 µg/mL | MFCs, range against all tested pathogens [1]: 2.5 to 15.0 µg/mL | MICs, range against all tested pathogens [1]: 2.5 to 5.0 µg/mL | fold less potent than amphotericin B (C. albicans ATCC 90028): 2- to 3 fold | Survival rate of mice vs PBS control, oral administration (C. albicans SC5314): did not enhance the survival rate

CCCCCCCCCCCCCCOP(=O)([O-])OCC[N+](C)(C)Cc1ccccc1 [Compound 3b]
IC50 (In vitro cytotoxicity): > 25 µg/mL

CCCCCCCCCCCCCCCCCCOP(=O)([O-])OCC[N+](C)(C)Cc1ccccc1 [Compound 3c]
IC50 (In vitro cytotoxicity): > 25 µg/mL

CCCCCCCCCCCCCCCCOP(=O)([O-])OCC[N+](C)(C)Cc1ccc([N+](=O)[O-])cc1 [Compound 3d, N,N-dimethyl-N-(4-nitrobenzyl)-2-{[(hexadecyloxy)hydroxyphosphinyl]oxy}ethanaminium inner salt]
IC50 (In vitro cytotoxicity): > 25 µg/mL | MICs, range against all tested pathogens [1]: 2.5 to 5.0 µg/mL | fold less potent than amphotericin B (C. albicans ATCC 90028): 2- to 3 fold

CCCCCCCCCCCCCCCCOP(=O)([O-])OCC[N+](C)(C)Cc1ccc(OC)cc1 [Compound 3e, N-(4-methoxybenzyl)-N,N-dimethyl-2-{[(hexadecyloxy)hydroxyphosphinyl]oxy}ethanaminium inner salt]
IC50 (In vitro cytotoxicity): > 25 µg/mL | MICs, range against all tested pathogens [1]: 2.5 to 5.0 µg/mL

CCCCCCCCCCCCCCCCOP(=O)([O-])OCC[N+](C)(C)Cc1ccc(Cl)cc1 [Compound 3f]
IC50 (In vitro cytotoxicity): > 25 µg/mL

CCCCCCCCCCCCCCCCOP(=O)([O-])OCC[N+](C)(C)Cc1ccc(Br)cc1 [Compound 3g]
IC50 (In vitro cytotoxicity): > 25 µg/mL

CCCCCCCCCCCCCCCCOP(=O)([O-])OCC[N+](C)(C)C/C=C/c1ccccc1 [Compound 3h]
IC50 (In vitro cytotoxicity): > 25 µg/mL

C=CC[N+](C)(C)CCOP(=O)([O-])OCCCCCCCCCCCCCCCC [Compound 3i]
IC50 (In vitro cytotoxicity): > 25 µg/mL

COc1cccc2c1C(=O)c1c(O)c3c(c(O)c1C2=O)C[C@@](O)(C(=O)CO)C[C@@H]3O[C@H]1C[C@H](N)[C@H](O)[C@H](C)O1 [Doxorubicin, reference compound]
IC50 (In vitro cytotoxicity): > 5 µg/mL

CCCCCCCCCCCCCCCCOP(=O)([O-])OCC[N+](C)(C)C [Miltefosine, hexadecylphosphocholine]
IC50 (In vitro cytotoxicity): > 25 µg/mL | half-life, first elimination [2]: 7 days | half-life, terminal elimination [2]: 31 days

CCCCCCCC/C=C\CCCCCCCCCCCCOP(=O)([O-])OCC[N+](C)(C)C [erucylphosphocholine]
fold less potent than miltefosine (fungi): 8 fold

Source: PMC3760157 (Bioorganic & medicinal chemistry letters, 2013)
